Assay outcomes (PubChem BioAssay)
Arrestin-AP2 inh – blocks beta-arrestin peptide binding to AP2 adaptin | FITC-arrestin peptide / GST-AP2 beads, flow cytometry; AP2 beta2 appendage carries R879A mutation | inhibition, % at 10 µM | 0.31% of 340,000 active | AID 504490;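 active = inhibition above a set limit, near 3 SD of compounds lacking own fluorescence, cut at about 54% in these data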;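 note: plate controls were DMSO wells for no effect and 5 µM unlabelled arrestin peptide for full effect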
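Material – AP2 appendage R879A on GSH beads · Buffer or medium – PBS with 0.05% Tween 20 and 0.1% BSA · Probe or stimulus – fluorescein-tagged arrestin peptide at 50 nM final · Incubation – compound with beads 12 min RT, then probe 1 h RT · Detection – high-throughput flow cytometry of beads, ex 488, em 535 nm · Evaluation – percent response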
ATG4B inh – blocks human ATG4B protease cleavage of LC3 substrate | ATG4B cleavage of LC3-PLA2, NBD-HPC fluorescence, 1 h | inhibition, % at 8.33 µM | AID 504462 | Q9Y4P1 | 0.51% of 340,000 active; in the data active = inhibition above about 40%
ABCB6 inh 2 – human ABCB6 transporter inhibition | Q9NP58 | K562-ABCB6 porphyrin accumulation, flow cytometry, 1 h; hits give low values | fluorescence ratio to DMSO, % at 10 µM | 0.19% of 360,000 active | AID 602162;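 active = fluorescence ratio to DMSO below 75%, the collection mean minus 3 SD; inconclusive = too few cells collected in the well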;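 note: signal is porphyrin accumulated inside mitochondria; 100% equals median channel fluorescence of DMSO control wells; lower ratio means ABCB6 inhibition with less porphyrin fluorescence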
Myeloid diff MLP – compounds promoting myeloid differentiation | ER-HoxA9 myeloid progenitors, lysozyme-GFP differentiation, flow cytometry | calls only at 10 µM | 1% of 360,000 active | AID 624256;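 active = normalized GFP-positive differentiation at or above the plate's own cutoff, the solvent-only control mean plus 3 SD; inconclusive = no clear call, values can overlap the other calls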;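 note: cells exposed to compound for four days before flow analysis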
CendR NRP1 mod – alters CendR peptide binding to human NRP-1; 0.85% of 360,000 active; O14786; FAM-RPARPAR peptide binding to NRP-1, fluorescence polarization; inhibition, % at 25 µM;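 active = inhibition or corrected inhibition above about 18%, plus a signal ratio from 0.5 to 1.5, limit read from the data, passing the limit was not always enough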
Granule exo inh – lytic granule exocytosis inhibition | inhibition, % at 10 µM | AID 651702 | TALL-104 LAMP-1 surface exposure, flow cytometry; cells stimulated with thapsigargin and PMA | 0.66% of 360,000 active;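 active = inhibition above about 55%, limit read from the data; inconclusive = no clear call, values can overlap the other calls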
ATG4B confirm – confirmation of human ATG4B inhibitors; shares compounds with ATG4B inh; ATG4B protease fluorescent substrate cleavage assay; inhibition, % at 8.33 µM; 92% of 320 active; AID 504757; in the data active = inhibition above about 39%
PLA2 ctr – counter-screen for ATG4B inhibitors: human phospholipase A2. purified PLA2, NBD-C6-HPC fluorescence, 45 min. inhibition, % at 8.33 µM. AID 588402. 66% of 1,600 active. shares compounds with ATG4B inh; in the data active = inhibition above about 50%
An asterisk follows results filed as active; i = inactive; ? = inconclusive; . = not tested or not shown. A selection: hits, their analogues and other compounds. The true share with any hit is near 3.3%.

SMILES	Arrestin-AP2 inh	ATG4B inh	ABCB6 inh 2	Myeloid diff MLP	CendR NRP1 mod	Granule exo inh	PLA2 ctr	others
Cc1ccc(NC(=O)Cc2nnc(SCC(=O)c3ccc(Br)cc3)n2C)cc1	-17	-5	96	i	-6	1	.
O=C(NN1C(=O)c2ccccc2NC1c1ccc([N+](=O)[O-])o1)c1ccc([N+](=O)[O-])cc1 (centres undefined)	-21	-1	95	i	4	-4	.
Cc1cccc(N2CCN(C(=O)C3CCN(c4ncnc5c4nc4n5CCCCC4)CC3)CC2)c1C	7	63*	91	i	7	2	78*
O=C1c2ccccc2N2C(=O)c3ccccc3[C@H]2N1c1ccccc1	-4	55*	99	i	11	-2	61*
C=CCn1c(SCC(=O)Nc2ccc3c(c2)CCC3)nnc1-c1cccs1	15	67*	86	i	10	2	52*
Cc1ccccc1/C=C1\CCCc2ccccc2C1=O	5	53*	103	i	8	-2	61*
O=C(/C=C/c1ccc(S(=O)(=O)NCc2ccco2)cc1)NCc1cccc(Cl)c1	0	52*	100	i	-2	-3	62*
CSc1nc(N2CCOCC2)c2c3c(sc2n1)CCC3	-5	49*	95	i	5	6	50*
Cc1[nH]n(-c2ccc([N+](=O)[O-])cc2)c(=O)c1C=NCCc1c[nH]c2ccccc12	3	-2	96	i	1	28	.
CCOC(=O)C1CCN(Cc2cccc(OC)c2)CC1	12	-5	98	i	-1	-4	.
Cc1nc(NC(=O)c2ccccc2)sc1-c1csc(NCc2ccco2)n1	-7	41*	105	?	-66	-7	67*
COc1ccc(C)cc1S(=O)(=O)N(C)CC(=O)NCc1ccco1	14	-3	99	i	-2	2	.
Clc1cccc(Cl)c1CNc1ccc(N2CCCC2)cc1	.	43*	.	.	.	.	42	ATG4B confirm=64*
S=C(NCCSCc1c(Cl)cccc1Cl)Nc1ccccc1	29	45*	99	i	1	-2	50*
COC(=O)c1ccc(NC(=O)Nc2ccc(OC)c(OC)c2)cc1	0	-4	99	i	0	-3	.
COC(=O)C1=C(C)NC2=C(C(=O)CC(c3cccs3)C2)C1c1ccsc1 (centres undefined)	11	6	103	i	5	-10	.
CN1c2ccccc2Oc2nnc(Cl)cc21	-3	-1	94	i	2	0	.
CCOc1cc(/C=C2\N=C(SCC)SC2=O)cc([N+](=O)[O-])c1OC(C)=O	-5	76*	150	i	14	-2	75*
CC(C)(C)OC(=O)N1CCC(NC(=O)c2nc[nH]c2C(=O)NC2CCN(C(=O)OC(C)(C)C)CC2)CC1	14	5	99	i	-4	-6	.
CN(C)CCNC(=O)c1cccc(-c2cnc3c(NC=O)cc(-c4ccc(F)cc4)cn23)c1	.	.	100	i	-9	-4	.
COc1ccccc1NS(=O)(=O)c1cccc(-n2c(O)c(C=Nc3ccccc3C(=O)O)c3ccccc3c2=O)c1	-5	51*	90	i	-107	2	74*
COc1ccc(CN2CCN(C(=O)CCC(=O)Nc3nnc(C(F)(F)F)s3)CC2)cc1F	2	1	104	i	8	-10	.
CC1(C)Cc2c(sc(NC(=S)NC(=O)c3ccccc3)c2C(=O)O)CO1	15	41*	110	i	-7	1	32	ATG4B confirm=74*
O=C(NCCCCc1ccccc1)c1cccc(NC(=O)C2CC2)c1	33	.	93	i	11	-4	.
Nc1ccn([C@@H]2O[C@H](C(=O)NCCc3ccc(F)cc3)[C@@H](O)[C@H]2O)c(=O)n1	.	.	93	i	0	2	.
SMILES	Arrestin-AP2 inh	ATG4B inh	ABCB6 inh 2	Myeloid diff MLP	CendR NRP1 mod	Granule exo inh	PLA2 ctr	others
C=CCNC(=O)C1CCN(S(=O)(=O)CC)CC1	30	-1	97	i	-5	2	.
O=C(O)c1ccccc1NS(=O)(=O)c1ccc(N/N=C/c2cccc(O)c2O)c([N+](=O)[O-])c1	10	51*	96	i	2	-1	53*
CC1(C)Cc2c(cnn2-c2ccccc2)-c2c1c1ccccc1n2CC(O)CBr (centres undefined)	5	48*	104	i	4	1	57*
CC(=O)Nc1cc(C(=O)N2CCc3ccccc3C2)ccc1Sc1ccc(Cl)cc1	21	40*	101	i	-3	41	51*
O=C(COc1ccccc1[N+](=O)[O-])Nc1ccccc1N1CCCCC1	26	43*	90	i	7	9	74*
Cc1ccc(C(=O)CSc2nnc(C3CC3)n2C2CC2)s1	2	-3	99	i	12	-1	.
Cc1ccc(C(C)C)c(OCC(=O)Nc2ccccc2N2CCN(C)CC2)c1	3	54*	100	i	-9	6	66*
O=C(/C=C/c1ccc(OCCCF)cc1)NCc1cccc(Cl)c1	2	45*	104	i	11	-14	49
Cc1cccc(N2CCN(C(=O)C3CCN(c4ncnc5c4nc4n5CCCCC4)CC3)CC2C)c1 (centres undefined)	10	47*	95	i	-39	-11	40	ATG4B confirm=63*
O=c1oc2ccc3ccccc3c2cc1-c1nnc(-c2ccccc2)o1	38	-4	98	i	-22	1	.
O=C1NC(=O)/C(=C\c2ccccc2OCc2ccccc2)S1	-15	47*	97	i	-5	2	49	ATG4B confirm=59*
O=C(NCCCN1CCCCC1)c1ccc(CS(=O)c2ccc(F)cc2)o1 (centres undefined)	15	9	100	i	-11	-2	.
Cc1noc(C)c1NC(=O)N(C)C[C@H]1Oc2ccc(NC(=O)NC(C)C)cc2C(=O)N([C@H](C)CO)C[C@H]1C	.	-1	87	i	1	37	.
Cc1cc2occ(CC(=O)N(C)CC(=O)Nc3ccc(F)cc3)c2cc1C	0	-4	99	i	1	0	.
